Rows were chosen to be rich in hits. Some 2.1% of all compounds tested hit in one or more screens of this group.
LMPTP inh = LMPTP phosphatase inhibitors, primary screen, biochemical, fluorescence intensity, uHTS. Low molecular weight phosphotyrosine protein phosphatase (Homo sapiens), P24666. recombinant LMPTP-A, OMFP fluorogenic substrate. inhibition, % at 20 µM. 360,000 compounds, 0.22% hits. AID 651560, 2012;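 active = compounds that cut the enzyme signal by at least half of the control window in the single-dose screen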
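Assay system: LMPTP-A enzyme. Input: 0.625 nM LMPTP-A final. Probe or stimulus: 400 µM OMFP. Compound dosing: single 20 µM dose. Schedule: 50 min dark incubation at room temperature. Detection: fluorescence intensity of OMFP turnover product. Read-out: percent inhibition versus substrate-only and uninhibited controls. Benchmarks: no-enzyme low control, uninhibited high control.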
SUMO1 PPI mod = modulators of SUMO1 protein-protein interactions, primary screen, biochemical, uHTS; SUMO1 binding to a labelled peptide, TR-FRET, 1 h; 360,000 compounds, 0.33% hits; AID 602429, 2012; inhibition, % at 20 µM; Small ubiquitin-related modifier 1 (Homo sapiens), P63165; in the data active = inhibition above about 37%
DNMT1 inh = human DNMT1 methyltransferase inhibitors, primary screen, biochemical, molecular beacon, fluorescence, HinP1I cleavage, uHTS; inhibition (reported as % activation of signal), % at 10 µM; DNA (cytosine-5)-methyltransferase 1 (Homo sapiens), P26358; 360,000 compounds, 0.83% hits; in the data active = inhibition above about 50%
Target sequence (P26358 504-1616 limits assumed): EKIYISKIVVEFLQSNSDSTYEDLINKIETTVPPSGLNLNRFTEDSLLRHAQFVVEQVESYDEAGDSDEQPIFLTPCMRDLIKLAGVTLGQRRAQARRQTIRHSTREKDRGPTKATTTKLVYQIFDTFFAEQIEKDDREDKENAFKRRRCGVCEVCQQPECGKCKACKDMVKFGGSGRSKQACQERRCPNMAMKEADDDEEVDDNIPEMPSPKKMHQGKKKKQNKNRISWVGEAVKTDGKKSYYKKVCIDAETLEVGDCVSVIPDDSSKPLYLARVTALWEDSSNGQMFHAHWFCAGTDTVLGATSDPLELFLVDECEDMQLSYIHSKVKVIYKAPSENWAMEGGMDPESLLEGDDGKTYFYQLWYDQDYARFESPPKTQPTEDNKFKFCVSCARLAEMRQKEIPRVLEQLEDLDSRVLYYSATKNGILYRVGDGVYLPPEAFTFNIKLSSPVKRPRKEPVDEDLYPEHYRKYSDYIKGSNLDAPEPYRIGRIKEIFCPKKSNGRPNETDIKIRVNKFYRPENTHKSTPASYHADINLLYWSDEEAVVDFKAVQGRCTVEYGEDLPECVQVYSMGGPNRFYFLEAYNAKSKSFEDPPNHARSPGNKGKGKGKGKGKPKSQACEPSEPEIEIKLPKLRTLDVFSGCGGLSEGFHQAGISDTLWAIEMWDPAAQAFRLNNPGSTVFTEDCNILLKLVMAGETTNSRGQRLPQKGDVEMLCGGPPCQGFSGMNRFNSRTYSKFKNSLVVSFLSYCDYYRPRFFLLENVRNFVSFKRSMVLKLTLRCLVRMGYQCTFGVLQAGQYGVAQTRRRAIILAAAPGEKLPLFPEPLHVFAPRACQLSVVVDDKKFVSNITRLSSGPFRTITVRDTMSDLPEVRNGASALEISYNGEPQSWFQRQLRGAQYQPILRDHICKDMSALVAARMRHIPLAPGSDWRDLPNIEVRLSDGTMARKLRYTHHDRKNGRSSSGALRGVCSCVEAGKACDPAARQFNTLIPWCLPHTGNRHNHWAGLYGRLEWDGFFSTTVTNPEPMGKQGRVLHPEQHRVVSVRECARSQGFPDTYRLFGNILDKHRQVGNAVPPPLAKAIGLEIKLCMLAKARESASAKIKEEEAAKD
GRK2 inh = compounds blocking aptamer binding on GRK2 – biochemical, human GRK2, bead flow cytometry, HTS, primary screen; Beta-adrenergic receptor kinase 1 (Homo sapiens), P25098; FAM-aptamer displacement from GRK2; inhibition of aptamer binding, % at 10 µM; 330,000 compounds, 0.59% hits; AID 488847, 2010;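 active = inhibition of aptamer binding above 40%, roughly 3 SD of noise, on plates passing a quality check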;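 also: median bead fluorescence of bound FAM aptamer so fluorescent compounds give negative values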
Scp1 inh = Scp-1 phosphatase inhibitors, primary screen, biochemical, colorimetric, uHTS. Carboxy-terminal domain RNA polymerase II polypeptide A small phosphatase 1 (Homo …. Recombinant Scp1, phosphopeptide, malachite green phosphate absorbance. inhibition, % at 20 µM. 340,000 compounds, 0.88% hits. AID 493091, 2011;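 active = inhibition above about 50% at 20 µM, limit read from the data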
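Test system: SCP-1 catalytic domain; Buffer or medium: Acidic Tris acetate buffer with magnesium and detergent; Also added: Phosphorylated 17-residue peptide substrate; Compound: single 20 µM dose, 1% DMSO; Schedule: enzyme reaction 45 min at room temperature, colour 5 min, stabilisation 30 min; Signal: Phosphate-binding colour reagent, absorbance read at 630 nm.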
STEP inh = STEP phosphatase inhibitors, primary screen, biochemical, fluorescence intensity, uHTS | Tyrosine-protein phosphatase non-receptor type 5 (Homo sapiens), P54829 | recombinant STEP, OMFP fluorogenic substrate | inhibition, % at 20 µM | 360,000 compounds, 0.25% hits | AID 588621, 2011;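 active = inhibition at 20 µM, scaled per plate between control wells, above about 37%, limit read from the data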
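Measure: Control-normalized % inhibition with plate pattern correction | Test system: STEP phosphatase, cell-free reaction | Medium: pH 6.0 Bis-Tris with DTT and Tween 20 | Technique: Fluorescence, 480/540 nm | Times: Reaction 20 min, ambient temperature | Doses: Single compound dose of 20 µM, 1% DMSO final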
DNMT1 interf DR = spectral interference with molecular beacon fluorescence, dose response, artefact control for DNMT1 inhibitor project, biochemical, fluorescent molecular beacon; shares compounds with DNMT1 inh; spectral interference counter-screen; IC50, µM; 200 tested, under 10 active; call rule not given here
DNMT1 confirm = DNMT1 methyltransferase inhibitor retest, confirmation, biochemical, molecular beacon, fluorescence, single concentration; shares compounds with DNMT1 inh; DNMT1 molecular beacon HinP1I cleavage; inhibition, % at 10 µM; 2,300 compounds, 8% hits; AID 602385, 2012;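 active = average inhibition of at least 30% in the single-concentration confirmation test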
Beacon interf = shows spectral interference in the DNMT1 beacon assay. shares compounds with DNMT1 inh. DNMT1 molecular beacon spectral interference counterscreen, fluorescence 485/520. activation (fluorescence interference), % at 10 µM. 2,300 compounds, 1% hits;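 active = activation of at least 30% at 10 µM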;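 also: DNMT1 catalytic domain with a HinP1I cleavage step and a FAM/dabcyl DNA beacon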
Large screens that a line does not name were inactive (follow-up assays come after a bar, where shown).

COn1c(=O)c(-c2ccc(Cl)cc2)[n+]([O-])c2ccccc21	DNMT1 inh 68 | DNMT1 confirm inactive | Beacon interf inactive
Cc1ccc(N(Cc2ccc(C(=O)NCCSc3ccccn3)cc2)S(C)(=O)=O)cc1C	none
Cc1ccc(N=C2NC(=O)/C(=C/C=C/c3ccco3)S2)cc1	DNMT1 inh 87 | DNMT1 confirm inactive | Beacon interf inactive
Cn1ncn2c(=O)c3c(nc12)-c1ccccc1CC31CCCC1	DNMT1 inh 85.5 | DNMT1 confirm inactive | Beacon interf inactive
Cc1cc(NC(=O)CSc2cn(CCNC(=O)c3ccccc3)c3ccccc23)no1	DNMT1 inh 72 | DNMT1 confirm inactive | Beacon interf inactive
COc1ccccc1C(=O)NC(=O)CSc1ccc(C)c(C)c1	none
O=[N+]([O-])c1ccc(N=Nc2ccc(O)cc2O)cc1	none
O=C(CN1C(=O)S/C(=C\c2cc(Cl)c(O)c(Cl)c2)C1=O)Nc1ccccc1	none
Cc1cc(C)c2oc(-c3ccc(C)c(NC(=S)NC(=O)/C=C/c4ccco4)c3)nc2c1	none
O=C(COc1ccc(Cl)cc1Cl)NN=C1c2ccccc2-c2ccccc21	DNMT1 inh 87 | DNMT1 confirm inactive | Beacon interf inactive
CCNC(=O)OCc1cn(-c2ccc(Cl)cc2)nn1	none
Cc1cccc(C)c1NC(=O)C(c1ccccc1)N1CCC(c2ccccc2)CC1 (stereo not given)	none (no result: DNMT1 inh, GRK2 inh, Scp1 inh, STEP inh)
Cc1ccc2cc(NC(=O)C3(C)CCN3C(C)C)ccc2n1 (stereo not given)	none (no result: GRK2 inh, Scp1 inh)
O=C1CC(c2ccco2)Sc2nc3ccccc3n21 (stereo not given)	DNMT1 inh 56 | DNMT1 confirm inactive | Beacon interf inactive
CCN(CC)S(=O)(=O)c1ccc(-c2nnc(SCC(=O)N3CCOCC3)o2)cc1	none
COc1cc(C)cc(C(=O)O)c1C1=C(O)c2cccc(O)c2C(=O)C1=O	DNMT1 inh 66 | DNMT1 confirm inactive | Beacon interf inactive
Cc1ccc(Cn2c(=N)c(C(=O)NCc3ccco3)cc3c(=O)n4ccccc4nc32)cc1	LMPTP inh 58.7, DNMT1 inh 81.7 | DNMT1 confirm inactive | Beacon interf inactive
N#Cc1c2ccc(OCC(=O)NCc3ccco3)cc2n2ccccc12	DNMT1 inh 62 | DNMT1 confirm inactive | Beacon interf inactive
CCOc1cc(C(=O)OCC(=O)c2c[nH]c3ccccc23)ccc1OCC(=O)N1CCOCC1	none
COc1ccc2cc3c(N)nn(C(=O)Cc4ccccc4OC)c3nc2c1	none
COC(=O)C[C@@H]1C[C@@H]2c3cc(NS(=O)(=O)c4ccc(F)cc4)ccc3O[C@@H]2[C@H](CO)O1	none (no result: GRK2 inh, Scp1 inh)
N#CC1(NC(=O)COc2cc(F)ccc2[N+](=O)[O-])CCCCC1	none
COc1ccc2nc(-c3ccco3)c(-c3ccco3)nc2c1	LMPTP inh 54, SUMO1 PPI mod 44, DNMT1 inh 98, Scp1 inh 77 | DNMT1 confirm inactive | Beacon interf inactive
O=C(O)COn1c(-c2ccccc2)nc2ccc([N+](=O)[O-])cc21	DNMT1 inh 66, Scp1 inh 81 | DNMT1 confirm inactive | Beacon interf inactive
CCCNC(=O)c1cc(C2CCCCN2C(=O)c2ccc(C(C)C)cc2)on1 (stereo not given)	none (no result: GRK2 inh, Scp1 inh)
O=C(NCCc1c[nH]c2ccccc12)c1[nH]c(C(F)(F)F)nc1-c1ccccc1	none (no result: GRK2 inh, Scp1 inh)
Cc1ccc(NC(=O)c2ccc3c(c2)C(=O)N(c2ccccc2C)C3=O)nc1	DNMT1 inh 80 | DNMT1 confirm inactive | Beacon interf inactive
COc1ccc(-c2nc(-c3ccc(NC(=O)c4ccncc4)cc3)no2)cc1OC	none
CCN(C(=O)Cn1c(=O)n(-c2cc(OC)c(OC)c(OC)c2)c(=O)c2ccccc21)c1cccc(C)c1	DNMT1 inh 130.4 | DNMT1 confirm inactive | Beacon interf inactive
COc1ccc(C(=O)CC(=O)C(=O)NCCc2cccc(C)c2)cc1	DNMT1 inh 89 | DNMT1 confirm inactive | Beacon interf inactive
COc1cc(/C=C2\SC(=O)N(CC(=O)Nc3ccc(C)cc3)C2=O)cc(Cl)c1OCC(=O)O	LMPTP inh 84, SUMO1 PPI mod 47, DNMT1 inh 90, STEP inh 98 | DNMT1 confirm inactive | Beacon interf inactive
O=C(Nc1ccc(N2CCCC2)cc1)c1ccc(Br)cc1	DNMT1 inh 58 | DNMT1 confirm inactive | Beacon interf inactive
Cc1ccc(C)c(N2C(=N)S/C(=C\c3ccc(-c4ccccc4C(=O)O)o3)C2=O)c1	none
c1ccc(-c2nc(-c3ccco3)n3ccccc23)cc1	DNMT1 inh 57 | DNMT1 confirm inactive | Beacon interf inactive
CCCNC(=O)C1(S(=O)(=O)c2ccccc2)CC=CC1	DNMT1 inh 92 | DNMT1 confirm inactive | Beacon interf inactive
Cc1cccc(OCC(=O)Nc2ccc(N3CCCC3)cc2)c1C	DNMT1 inh 59 | DNMT1 interf DR inactive | DNMT1 confirm inactive | Beacon interf inactive
O=C(NNc1cc(N2CCCC2)nc(N2CCCC2)n1)c1ccc([N+](=O)[O-])cc1	SUMO1 PPI mod 37.1, DNMT1 inh 55.6 | DNMT1 confirm inactive | Beacon interf inactive
COc1cc(CN2C[C@@H](CO)O[C@@H](n3cnc4c(NCc5ccc(F)cc5)ncnc43)C2)cc(OC)c1OC	none (no result: GRK2 inh, Scp1 inh)
Cc1ccc(S(=O)(=O)NCC(=O)OCc2csc(-c3ccccc3)n2)cc1	none
CCOc1ccc(S(=O)(=O)Nc2cc(SCC(=O)O)c(O)c3ccccc23)cc1	none
CCCNC(=O)C1(C)CCCN(Cc2ccc3c(c2)OCO3)C1 (stereo not given)	none (no result: GRK2 inh, Scp1 inh)
CC(CC(=O)Nc1ccc2c(c1)c(=O)n(C)n2-c1ccc2ccccc2c1)C(F)(F)F (stereo not given)	none (no result: GRK2 inh, Scp1 inh)

Compound activity as filed in PubChem.
